# Measured values from ChEMBL document CHEMBL1133621, “Synthesis, characterization, and cytotoxicity of trifunctional dinuclear platinum complexes: comparison of effects of geometry and polyfunctionality on biological activity” (J Med Chem, 2000).
# Several values for one entry are separate records, joined by “and”; a condition that tells them apart may be missing. Equal values may be shown once.
# Legend:
# Type in all cases: functional, cell-based
# CH1 [1] = experiment: Cytotoxic activity in a panel of Human ovarian tumor CH1/CDDP cell line after 96h of drug exposure
# Procedure, shortened: (§1)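 SRB growth-inhibition assay. Cells were seeded at (3-8) × 10^3 per well and left to attach overnight. Platinum agents were added after serial dilution, in quadruplicate wells, with continuous 96 h exposure. Growth in treated and control wells was quantified by staining with 0.4% SRB dissolved in 1% acetic acid.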
# SK-OV-3 = experiment: Cytotoxic activity in a panel of Human ovarian tumor SKOV-3 cell line after 96h of drug exposure; procedure, shortened: as §1
# CH1 [2] = experiment: Cytotoxic activity in a panel of Human ovarian tumor CH1 cell line after 96h of drug exposure; procedure, shortened: as §1
# HX62 cell line = experiment: Cytotoxic activity in a panel of Human ovarian tumor HX/62 cell line after 96h of drug exposure; procedure, shortened: as §1
# 41M [3] = experiment: Cytotoxic activity in a panel of Human ovarian tumor 41M/CDDP cell line after 96h of drug exposure; procedure, shortened: as §1
# 41M [4] = experiment: Cytotoxic activity in a panel of Human ovarian tumor 41M cell line after 96h of drug exposure; procedure, shortened: as §1
# A2780 [5] = experiment: Cytotoxic activity in a panel of Human ovarian tumor A2780/CDDP cell line after 96h of drug exposure; procedure, shortened: as §1
# A2780 [6] = experiment: RF(Resistant factor) is determined from the ratio of IC50 of A2780 to the IC50 of CDDP cell lines
# 41M [7] = experiment: RF(Resistant factor) is determined from the ratio of IC50 of 41M to the IC50 of CDDP cell lines
# CH1 [8] = experiment: RF(Resistant factor) is determined from the ratio of IC50 of CH1 to the IC50 of CDDP cell lines
# A2780 [9] = experiment: Cytotoxic activity in a panel of Human ovarian tumor A2780 cell line after 96h of drug exposure; procedure, shortened: as §1
Substance,IC50 (CH1 [1]),IC50 (SK-OV-3),IC50 (CH1 [2]),IC50 (HX62 cell line),IC50 (41M [3]),IC50 (41M [4]),IC50 (A2780 [5]),RF (A2780 [6]),RF (41M [7]),RF (CH1 [8]),IC50 (A2780 [9])
CISPLATIN [listing 1 of 2 here],1450 nM,8 µM,180 nM,25 µM,1700 nM,540 nM,6200 nM,,,,
CISPLATIN [listing 2 of 2 here],,,,,,,,11.7,3.1,8,
trans-[{PtCl(NH3)2}-mu-{NH2(CH2)6NH2}-cis-{PtCl2(NH3)}]Cl [listing 1 of 2 here],970 nM and 980 nM,31 µM and 17.7 µM,300 nM and 220 nM,24 µM and 12.5 µM,670 nM and 1300 nM,2500 nM and 2400 nM,890 nM and 340 nM,,,,280 nM and 66 nM
trans-[{PtCl(NH3)2}-mu-{NH2(CH2)6NH2}-cis-{PtCl2(NH3)}]Cl [listing 2 of 2 here],,,,,,,,3.2 and 5.2,0.27 and 0.53,3.2 and 4.4,
trans-[{PtCl(NH3)2}-mu-{NH2(CH2)6NH2}-trans-{PtCl(NH3)2}] [listing 1 of 2 here],,15.3 µM and 87 µM,,11 µM and 14 µM,410 nM and 1800 nM,1900 nM and 7400 nM,1200 nM and 4900 nM,,,,66 nM and 250 nM
trans-[{PtCl(NH3)2}-mu-{NH2(CH2)6NH2}-trans-{PtCl(NH3)2}] [listing 2 of 2 here],,,,,,,,18 and 19.6,0.21 and 0.24,3.3 and 2,
